For assay [1], the target named is Sigma non-opioid intracellular receptor 1 (Cavia porcellus, UniProt Q60492). Description: Displacement of [3H](+)-pentazocine ((+)-[2S-(2R,6R,11R)]-1,2,3,4,5,6-hexahydro-6,11-dimethyl- 3-(3-methyl-2-butenyl)-2,6-methano-3-benzazocine- 8-ol) from sigma 1 receptor in Dunkin guinea pig brain membrane by radioreceptor binding assay. Type of assay: cell membranes. Summed up: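 IC50 came from six to nine concentrations, in two or three experiments with duplicate samples. Compounds were tested as hydrochloride salts, or as methylammonium iodides where applicable.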
Sigma non-opioid intracellular receptor 1 (Cavia porcellus, UniProt Q60492), sequence (Q60492 whole entry): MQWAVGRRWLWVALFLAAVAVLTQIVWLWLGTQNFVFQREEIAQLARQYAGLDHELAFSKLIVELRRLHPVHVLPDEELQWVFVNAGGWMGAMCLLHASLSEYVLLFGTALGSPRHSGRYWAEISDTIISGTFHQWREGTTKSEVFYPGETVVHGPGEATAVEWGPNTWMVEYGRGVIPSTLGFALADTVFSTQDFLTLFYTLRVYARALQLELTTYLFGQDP

Assay [2] is described as follows: Displacement of [3H]DTG form sigma 2 receptor in Wistar Hannover rat liver membrane by radioreceptor binding assay. Format: cell membranes. Summed up:
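Specific binding was defined with DTG (85-96%). IC50 came from six to nine drug concentrations, in two or three experiments with duplicate samples.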

For assay [3], the target named is T1, 3-beta-hydroxysteroid-Delta(8),Delta(7)-isomerase (Cavia porcellus, UniProt Q60490).
T1 sequence (Q60490 whole entry): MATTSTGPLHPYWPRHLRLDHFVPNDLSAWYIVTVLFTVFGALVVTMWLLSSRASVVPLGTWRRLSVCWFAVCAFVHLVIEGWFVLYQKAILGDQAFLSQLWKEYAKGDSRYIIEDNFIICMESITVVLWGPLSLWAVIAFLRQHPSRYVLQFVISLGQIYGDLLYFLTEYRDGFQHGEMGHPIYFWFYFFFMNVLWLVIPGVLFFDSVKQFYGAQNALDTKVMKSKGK
Description: Displacement of [3H](+/-)-emopamil from EBP in Dunkin guinea pig liver membrane by radioreceptor binding assay. Format: cell membranes.

A short description of assay [4]: Selectivity ratio of Ki for sigma 2 receptor in Wistar Hannover rat liver membrane to Ki for sigma 1 receptor in Dunkin guinea pig brain. Format: cell membranes. In a few lines: (§1)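 Ratios were calculated from Ki values. Sigma-1 Ki was measured with (+)-[3H]-pentazocine on guinea-pig brain membranes without cerebellum. […] Each IC50 came from six to nine concentrations, in two or three experiments with duplicates.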

The test system of assay [5] is SK-N-SH. Description: Inhibition of human SK-N-SH cell proliferation at 100 uM after 48 hrs by MTT assay. Format: functional. Summed up:
(§2)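 Human SK-N-SH neuroblastoma cells were grown in RPMI 1640 with 10% FBS, 2 mM glutamine, penicillin/streptomycin, 1 mM pyruvate and 1% non-essential amino acids at 37 °C under 5% CO2. Cells were plated at 10 000/well and dosed next day at 1–100 μM, with solvent (ethanol, DMSO) controls. After 48 h, 0.5 mg/mL MTT was added for 3 h at 37 °C. Formazan was dissolved in DMSO and read at 570 and 630 nm.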

The nature of assay [6]: Selectivity ratio of Ki for sigma 1 receptor in Dunkin guinea pig brain membrane to Ki for sigma 2 receptor in Wistar Hannover rat liver membrane. Format: cell membranes. Summed up: as §1
Assay [7] deals with SK-N-SH. Description: Antiproliferative activity against human SK-N-SH cells after 48 hrs by MTT assay. Format: functional, cell-based. In a few lines: as §2
The target in assay [8] is Sigma non-opioid intracellular receptor 1 (Rattus norvegicus, UniProt Q9R0C9). Description: Displacement of [3H](+/-)-pentazocine from sigma 1 receptor in rat whole brain.
Sigma non-opioid intracellular receptor 1 (Rattus norvegicus, UniProt Q9R0C9), sequence (Q9R0C9 whole entry): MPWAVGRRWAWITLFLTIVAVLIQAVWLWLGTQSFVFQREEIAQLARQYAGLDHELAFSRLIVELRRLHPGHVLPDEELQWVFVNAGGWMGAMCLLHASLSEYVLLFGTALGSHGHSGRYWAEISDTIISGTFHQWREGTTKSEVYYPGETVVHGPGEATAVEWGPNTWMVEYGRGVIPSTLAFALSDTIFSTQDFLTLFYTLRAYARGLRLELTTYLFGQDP
Assay [9] is described as follows: Displacement of [3H]DTG form sigma receptor in guinea pig brain. Further details: species or system Cavia porcellus.
A short description of assay [10]: Displacement of [3H]DTG form sigma 2 receptor in rat liver membrane. Type of assay: cell membranes. In a few lines:
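IC50 taken from six to nine drug concentrations, two or three experiments with duplicate samples, and converted to Ki. Tested as hydrochloride salts, or as methylammonium iodide salts for the quaternized analogs.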

The nature of assay [11]: Binding affinity to sigma 2 receptor in human SK-N-SH cells. Type of assay: cell-based.

Where only a bound is given, the exact number is not on record here.

`C1CCC(N2CCN(C3CCCCC3)CC2)CC1`: the figures for the Ki in assay [1], in [2] and in assay [3] were 2.05 nM, 11.5 nM and 17 nM, respectively. Further, the Ratio Ki in assay [4] stood at 5.6. In the assay on SK-N-SH [5], the inhibition at 100 µM is 4%.
Consider `CC(=O)N1CCN(C)CC1`, for which the Ki in assay [1] is > 5000 nM; in [2], > 10000 nM; in [3], > 1000 nM.
Regarding `COc1cccc2c1CCCC2CCCNCC(=O)NC1CCCCC1` (stereo unspecified), the Ki stood at 3910 nM in assay [1], 798 nM in [2] and 1230 nM in [3]. The Ratio Ki in [6] was 5.
As for `COc1cccc2c1CCCC2CCC[N+]1(C)CCN(C2CCCCC2)CC1` (stereo unspecified), the inhibition constant Ki in [1] was 63.7 nM; in [2] it was 6.78 nM; in [3] it was 32 nM. Besides, the Ratio Ki in assay [6] stood at 9.4. This molecule came in with an inhibition at 100 µM with SK-N-SH [5] of 26%.
Take `C1CCC(CCCN2CCN(C3CCCCC3)CC2)CC1`: the Ki in [1] came out at 0.25 nM; in [3], 4.7 nM. In addition, the Ratio Ki in [4] worked out at 19. The same molecule returned an EC50 in the assay on SK-N-SH [7] of 52100 nM.
Consider `COc1cccc2c1CCCC2CCCN1CCC(O)(C2CCCCC2)CC1` (stereo unspecified), for which the inhibition constant (Ki) is 5.56 nM in assay [1], 9.27 nM in assay [2] and 10.4 nM in [3]. Also, the Ratio Ki in assay [4] was 1.6. In addition, the midpoint of the response in the assay with SK-N-SH [7], the EC50, lay at 15900 nM.
In the case of `COc1cccc2c1CCCC2CCCN1CC[N+](C)(C2CCCCC2)CC1` (stereo unspecified), the Ki stood at 338 nM in assay [1], 13 nM in assay [2] and 23 nM in [3]. Further, the Ratio Ki in [6] stood at 26. In the assay on SK-N-SH [5], this molecule displayed an inhibition at 100 µM of 22%.
Consider `COc1cccc2c1CCCC2CCCN1CCCCC1` (stereo unspecified), for which the inhibition constant Ki in assay [1] came to 3.38 nM; in assay [2], 41.2 nM; in assay [3], 11.1 nM; in assay [8] it was 18.2 nM. In addition, the Ratio Ki in [4] came to 12.
For `O=C(C1CCCCC1)N1CCN(C2CCCCC2)CC1`, the Ki in assay [1] came to 3.59 nM; in [2], 201 nM; in assay [3] it was 230 nM. Also, the Ratio Ki in assay [4] stood at 56.
As to `COc1cccc2c1CCCC2CCCC1CCN(C2CCCCC2)CC1` (stereo unspecified), the inhibition constant (Ki) in assay [1] was 1.1 nM; in assay [2], 26.6 nM; in [3] it was 1.46 nM. In [4], the Ratio Ki stood at 24. Moreover, a half-maximal response with SK-N-SH [7] (EC50) required 1400 nM.
`COc1cccc2c1CCCC2CCCN1CCN(CCCC2CCCc3c(OC)cccc32)CC1` (stereo unspecified): the inhibitory constant (Ki) in assay [1] is > 5000 nM; in assay [2] it was 120 nM; in assay [3] it was 470 nM. The Ratio Ki in [6] is > 42.
For the molecule `COc1cccc2c1CCCC2CCCN1CCNCC1` (stereo unspecified), the Ki in assay [1] is 218 nM; in assay [2] it was 590 nM; in [3] it was 35.4 nM; in assay [9], > 877 nM. In [4], the Ratio Ki was 2.7.
On to `COc1cccc2c1CCCC2CCCN1CCC(C2CCCCC2)CC1` (stereo unspecified), for which the inhibition constant Ki in [1] stood at 143 nM; in [2], 18.8 nM; in [3], 7.4 nM. The Ratio Ki in [6] worked out at 7.6. Further, it took 3640 nM to reach a half-maximal effect in the assay with SK-N-SH [7] (EC50).
`CC(C(O)c1ccc(O)cc1)N1CCC(Cc2ccccc2)CC1` (racemic) [IFENPRODIL] gave an inhibitory constant (Ki) in assay [3] of 10.2 nM.
In the case of `CC(=O)N1CCN(C2CCCCC2)CC1`, the Ki was > 5000 nM in assay [1], > 5000 nM in assay [2] and > 1000 nM in assay [3].
Turning to `COc1cccc2c1CCCC2NCCN1CCC(C2CCCCC2)CC1` (stereo unspecified), the inhibitory constant (Ki) came to 0.67 nM in [1] and 74.7 nM in assay [2]. The Ratio Ki in [4] amounted to 111.
`COc1cccc2c1CCCC2CCC(=O)N1CCN(C2CCCCC2)CC1` (stereo unspecified): the values for the Ki in [1], in assay [2] and in [3] were 0.11 nM, 179 nM and 7.4 nM, respectively. In addition, the Ratio Ki in [4] was found to be 1630.
With `COc1cccc2c1CCCC2CCC[N+]1(C)CC[N+](C)(C2CCCCC2)CC1` (stereo unspecified), the figures for the Ki in assay [1], in assay [2] and in assay [3] were > 5000 nM, 1710 nM and 150 nM, respectively. The Ratio Ki in assay [6] is > 3. Further, the inhibition at 100 µM in the assay on SK-N-SH [5] came out at 30%.
`COc1cccc2c1CCCC2CCCN1CCOCC1` (stereo unspecified): the inhibitory constant (Ki) was found to be 9.1 nM in [1] and 442 nM in assay [2]. Moreover, in assay [4], the Ratio Ki turned out to be 49.
Consider `CCN1CCN(C2CCCCC2)CC1`, for which the figures for the Ki in assay [1], in assay [2] and in [3] were 62.4 nM, 349 nM and 64.4 nM, respectively. In addition, in [4], the Ratio Ki worked out at 5.6.
Regarding `Cc1ccccc1NC(=N)Nc1ccccc1C` [DITOLYLGUANIDINE], in assay [2], the affinity, expressed as Ki, was 32 nM.
Regarding `COc1cccc2c1CCCC2CCCCCN1CCC(C2CCCCC2)CC1` (stereo unspecified), the results for the inhibition constant Ki in assay [1], in [2] and in assay [3] were 236 nM, 72.3 nM and 49 nM, respectively. The Ratio Ki in assay [6] was determined as 3.3.
In assay [10], `COc1cccc2c1CCCC2CCCN1CCN(C2CCCCC2)CC1` (stereo unspecified) returned a Ki of 0.68 nM. For the same molecule, a half-maximal effect with SK-N-SH [7] (EC50) was put at 9970 nM.
In the assay with SK-N-SH [5], `c1ccc(CCN2CCN(c3ccccn3)CC2)cc1` returned an inhibition at 100 µM of 38%.
On to `COc1cccc2c1CCCC2CCCN1CCN(C(=O)C2CCCCC2)CC1` (stereo unspecified), for which the Ki is > 5000 nM in [1], 304 nM in assay [2] and 550 nM in assay [3]. The Ratio Ki in assay [6] was > 16.
Regarding `COc1cccc2c1CCCC2OCCN1CCC(C2CCCCC2)CC1` (stereo unspecified), the figures for the inhibition constant Ki in [1] and in assay [2] were 91 nM and 161 nM, respectively. Moreover, the Ratio Ki in [4] turned out to be 1.8.
As to `C1CCC(N2CCNCC2)CC1`, the figures for the inhibition constant Ki in [1], in assay [2] and in [3] were > 5000 nM, > 5000 nM and > 1000 nM, respectively.
Turning to `CC(C)=CCN1CC[C@]2(C)c3cc(O)ccc3C[C@H]1[C@H]2C` [(+)-PENTAZOCINE], in assay [11], the inhibitory constant (Ki) was determined as 1860 nM.

Values taken from ChEMBL document CHEMBL1154636, “Exploring the importance of piperazine N-atoms for sigma(2) receptor affinity and activity in a series of analogs of 1-cyclohexyl-4-[3-(5-methoxy-1,2,3,4-tetrahydronaphthalen-1-yl)propyl]piperazine (PB28)” (J Med Chem, 2009).
